≈ marks a conversion by molar mass, not a printed value. Calls of active or inactive are those of the source. The rule behind the calls is not given here.
What was measured:
[1] = system: Mycolicibacterium smegmatis; experiment: (§1) Inhibition of NDH2 in Mycobacterium smegmatis (MC2) 155 membranes assessed NADH oxidation relative to control
How it was run: (§2)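 M. smegmatis membranes at 50 μg/mL in 20 mM sodium phosphate pH 8.0 at 37°C, with compound (0–200 μM) preincubated 30 s. Reaction started with 200 μM NADH; A340 followed (ε 6.22 mM⁻¹cm⁻¹), activity in μmol NADH/min/mg. Data normalized to uninhibited activity, IC50 by log(inhibitor) vs response fit. Mean of three independent experiments.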

[2] = system: Mycolicibacterium smegmatis; experiment: Bactericidal activity against Mycobacterium smegmatis at 8.9 uM after 3 to 24 hrs by colony forming unit count method; format: functional, organism-based
How it was run: (§3)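 Cultures grown in LBT to OD600 ~0.5, then dosed at 8.9 μM per OD600, or CCCP at 500 μM; no-compound and DMSO controls. OD600 taken at 0, 3, 9 and 24 h. CFU at 0, 9 and 24 h: cells washed, diluted in PBS + 0.05% Tween80, spotted on LBT (Miles–Misra), counted after 3 days at 37°C (5–50 colonies). Three biological replicates.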

[3] = system: Mycobacterium tuberculosis; experiment: Antimicrobial activity against Mycobacterium tuberculosis H37Ra after 5 days by serial macrobroth dilution method; format: functional, organism-based; settings: 120 h
How it was run: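 M. tuberculosis H37Ra in 7H9 with 0.5% glycerol, 10% ADC and 0.05% Tween80. Serial macrobroth dilution 128–0.5 μg/mL, log-phase inoculum to final OD600 0.005, 37°C, 200 rpm. Growth read visually at 5 days. No-compound and DMSO controls included. Three biological replicates averaged.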

[4] = system: Mycolicibacterium smegmatis; experiment: Antimicrobial activity against Mycobacterium smegmatis (MC2) 155 after 24 hrs by serial macrobroth dilution method; format: functional; settings: (MC2) 155, 24 h
How it was run: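 Serial macrobroth dilution, 128–0.5 μg/mL in LBT (LB + 0.05% Tween80). Log-phase mc²155 inoculated to final OD600 0.005, incubated 37°C at 200 rpm. Growth scored by eye after 24 h. No-compound and DMSO controls included. Figure data are the average of three biological replicates.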

[5] = system: Mycolicibacterium smegmatis; experiment: Bacteriostatic against Mycobacterium smegmatis at 4.8 ug/ml after 3 to 24 hrs by colony forming unit count method; format: functional, organism-based; how it was run: as §3
[6] = as §1; set-up: species or system Mycolicibacterium smegmatis; how it was run: as §2
[7] = system: Mycolicibacterium smegmatis; experiment: Inhibition of NDH2 in Mycobacterium smegmatis (MC2) 155 membrane assessed inhibition of oxygen consumption relative to control
How it was run: (§4)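 Clark-type O2 electrode, 2 mL mix at 37°C, calibrated to 220 nmol O2/mL with air-saturated 20 mM sodium phosphate pH 8.0. M. smegmatis membrane vesicles (French press, 100,000 × g pellet) driven by 10 mM NADH. Test range 0–80 μM; TPZ 0–200 μM. Controls: 80 μM comparators, DMSO, 200 μM KCN, no compound. Two-tailed t-test, p<0.05.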

[8] = system: Mycolicibacterium smegmatis; experiment: Bactericidal activity against Mycobacterium smegmatis at 500 uM after 3 to 24 hrs by colony forming unit count method; format: functional, organism-based; how it was run: as §3
[9] = Inhibition of Mycobacterium tuberculosis NDH2
[10] = system: Mycolicibacterium smegmatis; experiment: Effect on NDH2 in Mycobacterium smegmatis (MC2) 155 membrane assessed increase in oxygen consumption relative to control; how it was run: as §4

SMILES	IC50 [3]	MIC [4]	other results
c1ccc2c(c1)Nc1ccccc1S2 [PHENOTHIAZINE]	> 64 µg/mL	> 64 µg/mL	inhibition [1]: inactive; Activity [2]: inactive
[Cl-].c1ccc([P+](CCCN2c3ccccc3Sc3ccccc32)(c2ccccc2)c2ccccc2)cc1	–	4 µg/mL	Activity [5]: Active; IC50 [6]: 15.1 µM; INH [7]: 40 µM
CC(CN1c2ccccc2Sc2ccccc21)N(C)C (stereo not drawn) [PROMETHAZINE]	–	–	MIC [3]: 20 µg/mL (≈ 70.3 µM)
Clc1ccc2c(c1)Nc1ccccc1S2	> 64 µg/mL	> 64 µg/mL	–
N#CC(C#N)=NNc1cccc(Cl)c1	–	–	Activity [8]: Active
C=C(C)[C@H]1Cc2c(ccc3c2O[C@@H]2COc4cc(OC)c(OC)cc4[C@@H]2C3=O)O1	–	–	inhibition [1]: inactive
FC(F)(F)c1ccc2c(c1)Nc1ccccc1S2	> 64 µg/mL	> 64 µg/mL	–
FC(F)(F)c1ccc2c(c1)N(CCC[P+](c1ccccc1)(c1ccccc1)c1ccccc1)c1ccccc1S2.[Cl-]	1 µg/mL	12 µg/mL	–
CN(C)CCCN1c2ccccc2Sc2ccccc21 [PROMAZINE]	128 µg/mL (≈ 450 µM)	> 128 µg/mL	–
CN1CCN(CCCN2c3ccccc3Sc3ccc(C(F)(F)F)cc32)CC1 [TRIFLUOPERAZINE]	8 µg/mL (≈ 19.6 µM)	64 µg/mL (≈ 157 µM)	IC50 [6]: 60.1 µM; IC50 [9]: 12 µM; INH [7]: 100 µM
Clc1ccc2c(c1)N(CCC[P+](c1ccccc1)(c1ccccc1)c1ccccc1)c1ccccc1S2.[Cl-]	1 µg/mL	6 µg/mL	–
CN(C)CCCN1c2ccccc2Sc2ccc(Cl)cc21 [CHLORPROMAZINE]	–	–	IC50 [9]: 10 µM; MIC [3]: 10 µg/mL (≈ 31.4 µM)
CCC[P+](c1ccccc1)(c1ccccc1)c1ccccc1.[Br-]	> 128 µg/mL	> 128 µg/mL	inhibition [1]: inactive; Activity [2]: inactive; Activity [10]: Active
